Compound activity: PubChem, Johns Hopkins Ion Channel Center
Sampled rows, rich in hits. Any-hit rate of the full collection: about 3.7%.
KCNQ1 inh – human KCNQ1 channel inhibition; P51787; CHO-K1 KCNQ1, FluxOR thallium flux fluorescence; hits give high values; B-score at 10 µM; hit rate 1.3% among 310,000;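 active = compounds whose thallium flux B-score, printed positive for inhibition, exceeds three library SD while starting fluorescence stays within three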;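 note: channel opened by potassium depolarization with thallium stimulus after 20 min compound exposure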
Kir21 block – Kir2.1 (mouse) channel inhibition; B-score at 10 µM; HEK293-Kir2.1, FluxOR thallium flux fluorescence; hits give low values; hit rate 0.85% among 310,000; AID 1672;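 active = fluorescence ratio B-score at or below minus 3 SD of library scores, with starting-brightness B-score within 2 SD, cut at about -4.2 in these data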;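 note: channel flux triggered by added potassium and thallium sulfate stimulus; B-score of peak minus minimum fluorescence over baseline after thallium stimulus; more negative B-score means stronger Kir2.1 block with less thallium influx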
hERG rescue – hERG (human) protection from proarrhythmic block; Q12809; CHO-hERG, FluxOR thallium flux, dofetilide IC70 present; activation (rescue from dofetilide block), less the hit threshold, % at 10 µM; hit rate 0.51% among 310,000;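 active = activation above the mean of controls blocked by dofetilide plus 5 SD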;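 note: thallium influx through hERG after potassium depolarization seen as dye fluorescence rise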
KCNK3 inh – human KCNK3 channel inhibition, primary screen; CHO-KCNK3 thallium flux, FluxOR fluorescence; hits give low values; B-score at 10 µM; hit rate 0.84% among 340,000; AID 602410;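 active = B-score under library mean minus 4 SD, starting fluorescence ratio at most library mean plus 5 SD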;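 note: more negative B-score means stronger inhibition of thallium flux through KCNK3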
KCNQ1 act – human KCNQ1 channel potentiation or activation | P51787 | CHO-K1 KCNQ1, thallium flux FluxOR fluorescence; hits give high values | B-score at 10 µM | hit rate 0.35% among 310,000 | AID 2648;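 active = fluorescence ratio B-score, a plate-corrected score, at least three library SD, with initial intensity B-score within 5 SD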
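System: Stable KCNQ1 CHO-K1 line | Incubation: 90 min dye loading and 20 min compound exposure, both at room temperature | Measure: Ratio B score | Medium: Assay buffer for compound exposure, DMSO matched across wells | Compound dosing: Single-concentration screen | Probe or stimulus: K+/Tl+ depolarizing stimulus | Measured by: Kinetic FluxOR fluorescence, 10 s baseline plus 110 s post-stimulus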
KCNK9 inh – blocks the human KCNK9 two-pore domain potassium channel; hit rate 1.2% among 310,000; B-score at 10 µM; HEK293 KCNK9, FluxOR thallium flux fluorescence; hits give low values; Q9NPC2;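 active = ratio B-score over 3 SD below the library mean, with starting fluorescence within 5 SD of its mean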;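 note: negative B-score means less thallium flux so channel inhibition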
Target sequence (Q9NPC2 whole entry, looked up, the tested form may be a part): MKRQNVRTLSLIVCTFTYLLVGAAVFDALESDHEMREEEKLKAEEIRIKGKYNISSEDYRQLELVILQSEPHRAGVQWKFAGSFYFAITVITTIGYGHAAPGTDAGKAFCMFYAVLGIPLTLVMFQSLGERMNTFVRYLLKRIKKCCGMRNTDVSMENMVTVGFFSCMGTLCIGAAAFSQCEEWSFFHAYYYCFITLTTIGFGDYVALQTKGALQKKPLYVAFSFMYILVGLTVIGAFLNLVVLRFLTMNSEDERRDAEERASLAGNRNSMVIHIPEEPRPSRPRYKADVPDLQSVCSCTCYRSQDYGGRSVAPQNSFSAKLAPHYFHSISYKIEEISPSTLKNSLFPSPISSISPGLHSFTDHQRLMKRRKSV
Active calls of the source: *; i = inactive; · = no result given.

SMILES | KCNQ1 inh | Kir21 block | hERG rescue | KCNK3 inh | KCNQ1 act | KCNK9 inh
C=CCN1C(=O)c2ccc(C(=O)N3CCN(S(=O)(=O)c4cccc([N+](=O)[O-])c4)CC3)cc2C1=O | · | · | · | i | · | ·
CN(Cc1ccc(F)cc1)C(=O)c1cccc(S(=O)(=O)N2CCN(c3ccc(F)cc3)CC2)c1 | i | -0.01 | -12 | i | i | i
CCc1ccc(-c2nc(SCC(=O)N3CCOCC3)n[nH]2)cc1 | i | -1.4 | 10* | i | i | i
O=S(=O)(c1ccccc1Cl)N1CCC(Cc2ccccc2)CC1 | 6* | -0.25 | -18 | i | i | i
CCN1CCN(C(=O)c2ccc3c(c2)c(C)c(C)n3Cc2ccccc2)CC1 | i | -0.92 | -11 | i | i | i
Cc1cc(Cl)ccc1NC(=S)N1CCN(C(=O)c2ccco2)CC1 | i | 1.9 | -7 | i | i | i
COC(=O)C1=C(C)N(Cc2ccccc2)C(=NCc2cc(OC)c(OC)c(OC)c2)N[C@H]1c1cccc(F)c1 | i | -5.2* | -7 | i | i | i
CCCS(=O)(=O)N1CCCC(C(=O)NCc2ccc(C)cc2)C1 (stereo unspecified) | i | 1 | -1 | i | i | i
Cc1cccc(-c2nnc(NC(=O)c3ccc(Cl)cc3)o2)c1 | i | -0.24 | -12 | i | 9* | i
COC(=O)CNc1nc(Cl)nc(Nc2ccc(C)cc2)n1 | i | -0.43 | 6.7* | i | i | i
CCOC(=O)c1oc2ccccc2c1NC(=O)c1ccc2c(c1)OCO2 | i | -2.4 | -11 | i | i | i
O=C(NCC1CC1)[C@]1(C(F)(F)F)C[C@H](CCC2CCCCC2)CCCO1 | i | 0.86 | -14 | i | i | i
C/C(=N/NC(=S)Nc1cccc(C)c1)c1cccc([N+](=O)[O-])c1 | i | 0.34 | 0 | i | 10* | i
CC12CCC(=O)C=C1CCC1C2C(O)CC2(C)C(c3csc(N)n3)CCC12 (stereo unspecified) | · | · | · | i | · | ·
CCC(C)N1CCN(C(=O)c2cc(OC)cc(OC)c2)CC1 (stereo unspecified) | i | -1.9 | 5.2* | i | i | i
O=C(O)CN1C(=O)C2(OCCO2)c2cc(Br)ccc21 | i | -0.13 | -11 | i | i | i
COc1ccc(Br)cc1CNC(=O)C1CCN(S(=O)(=O)N2CCCCC2)CC1 | i | -0.7 | -5 | i | i | i
COc1ccc(CCN=C(NS(=O)(=O)c2ccccc2)c2ccccc2)cc1OC | i | 0.59 | 12* | i | i | i
O=C(c1ccc(N2CCCS2(=O)=O)cc1)N1CCN(c2ccccc2)CC1 | i | 1.2 | -11 | i | i | i
O=C(CN1CCN(S(=O)(=O)c2ccccc2F)CC1)N1CCc2ccccc2C1 | · | · | · | i | · | ·
Cc1nc2sc(C(c3ccccc3)N3CCN(C(=O)c4ccco4)CC3)c(O)n2n1 (stereo unspecified) | i | -0.9 | 2 | i | 12* | i
CC(=O)N1CCN(c2ccc(Oc3ccc([N+](=O)[O-])c(C(F)(F)F)c3)cc2)CC1 | 11* | -1.2 | -12 | i | i | i
O=C(CNC(=O)c1ccc2c(c1)S(=O)(=O)N=C1CCCCCN12)Nc1ccc(F)c(F)c1 | i | 1.7 | -12 | i | i | i
CCC(C)(C)n1nnnc1C(c1ccncc1)N1CCN(c2cccc(OC)c2)CC1 (stereo unspecified) | i | 0.08 | -5 | i | i | i
Cc1nc(SCC(=O)NC(=O)NCc2ccco2)nc(C)c1C | i | 1.4 | 6.7* | i | i | i
SMILES | KCNQ1 inh | Kir21 block | hERG rescue | KCNK3 inh | KCNQ1 act | KCNK9 inh
O=C(Nc1ccccc1)OCCCCCOC(=O)Nc1ccccc1 | i | 0.91 | 7.7* | i | i | i
CN(c1ccc(O)cc1)S(=O)(=O)c1ccc2ccccc2c1 | i | -5.9* | -12 | i | i | i
O=C(c1cnn(C(=O)c2ccc(O)cc2)c1)c1ccccc1O | 6* | -0.09 | -11 | · | i | i
COc1ccc(CNC(=O)CSc2cc(=O)n(C)c3ccccc23)cc1 | i | -0.61 | -7 | i | i | i
Cn1nc(C(F)(F)F)cc1-c1ccc(/C=C(\C#N)C(=O)c2ccccc2)s1 | 8* | 0.03 | -4 | i | i | i
Cc1ccccc1-c1nc(CN2CCSCC2)c(C)o1 | i | 0.28 | -12 | i | i | i
O=C(C[C@@H]1C/C=C/CC[C@@H](Cc2ccc(F)cc2)C(=O)O[C@@H](c2ccccc2)CNC1=O)NCCO | · | · | · | i | · | ·
CN(CCCNC(=O)c1cc2c(Cl)nc3ccccc3c2s1)Cc1ccccc1 | i | -5* | -22 | i | i | i
CCCOc1cc(N(CC)CC)ccc1/C=C(/C#N)c1nc2ccc(C)cc2[nH]1 | i | -2.4 | -18 | i | i | -11*
O=C(CSCc1cnn(-c2ccccc2)c1-n1cccc1)NCc1ccccn1 | i | -4.4* | -10 | i | i | i
COc1ccccc1OCc1ccc(C(=O)n2nc(C)c(Cl)c2C)o1 | i | -1 | -9 | i | i | -7.9*
c1ccc(Cc2noc(CN3CCCN(C4Cc5ccccc5C4)CC3)n2)cc1 | i | 0 | -17 | i | i | i
Cc1ccc(N(Cc2ccco2)C(=O)c2ccc(N3CCCCC3)c([N+](=O)[O-])c2)cc1 | 8* | 0.87 | -7 | i | i | i
Cc1ccc(-n2cc(CN3CCN(c4ccccn4)CC3)c(-c3ccc(F)cc3)n2)cc1 | 6* | 1.2 | -15 | i | i | i
CCOc1ccc(Br)cc1S(=O)(=O)Nc1ccc(C(=O)Nc2ccc(C)cc2)cc1 | i | 0.44 | -4 | i | i | -7.1*
Cc1cccc(/C=N/n2c(C3CCCCC3)n[nH]c2=S)c1 | i | -1.3 | -4 | i | i | i
O=C(CCC(=O)Nc1nnc(C2CCCCC2)s1)Nc1ccc(F)cc1 | i | 1.9 | -5 | i | i | i
CC(NCc1cc(Br)ccc1OCC(=O)NCc1ccccc1)c1ccccc1 (stereo unspecified) | 6* | -16* | -39 | i | i | i
Cc1ccc(Cn2ncc3c(NN)ncnc32)cc1 | i | -0.49 | -5 | i | 15* | i
COc1ccc(C(C)=O)cc1CSc1nnc(Nc2ccc(C)cc2C)s1 | i | 0.16 | -11 | i | i | i
COC(=O)c1ccccc1Oc1nc(Cl)cc(OC)n1 | i | 0.98 | -5 | i | i | i
COc1ccc2nc(C)cc(N/N=C/c3ccccc3)c2c1 | · | · | · | -9.4* | · | ·
